We go through 2 molecules from ChEMBL document CHEMBL4354791, “Different solid forms for optimizing route of administration of the herpes drug Pritelivir” (Medchemcomm, 2019).

In brackets after ≈: the same amount, converted by molar mass.

Common to all, as to assay type: physicochemical
Series [1] is described as follows: Saturated solubility of compound in ethanol.
The nature of series [2]: Saturated solubility of compound in benzyl alcohol.
A short description of series [3]: Saturated solubility of compound in phenoxy ethanol.
Series [4] in a line: Saturated solubility of compound in dimethyl isosorbide.
The nature of series [5]: Saturated solubility of compound in propylene glycol.
Series [6] is described as follows: Saturated solubility of compound in transcutol p.
The nature of series [7]: Saturated solubility of compound in glycerin.
Series [8] in a line: Saturated solubility of compound in water. The essentials:
(§1)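 Saturated solubility in the named medium (water or buffer at the stated pH), reported in mg ml−1. Levels below the detection limit are reported as BLOQ.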

Series [9] can be described thus: Saturated solubility of compound in buffer at pH 3.5. The essentials: as §1
Series [10] can be described thus: Saturated solubility of compound in buffer at pH 4.5. The essentials:
as §1

Series [11] is described as follows: Saturated solubility of compound in buffer at pH 5.5. The essentials: as §1
The nature of series [12]: Solubility of compound at pH 7.4. Particulars: buffer.
Series [13] is described as follows: Saturated solubility of compound in isopropanol.
Series [14] can be described thus: Saturated solubility of compound in oleyl-alcohol.
Series [15] in a line: Saturated solubility of compound in isopropyl myristate.
The nature of series [16]: Saturated solubility of compound in crodamol-GTC.
Series [17] is described as follows: Saturated solubility of compound in buffer at pH 7. In a few lines:
as §1

Turning to `CS(=O)(=O)O.Cc1nc(N(C)C(=O)Cc2ccc(-c3ccccn3)cc2)sc1S(N)(=O)=O` [PRITELIVIR MESYLATE], the solubility (thermodynamic) in series [1] turned out to be 700 µg/mL; in series [3] it was 10700 µg/mL; in series [5], 4700 µg/mL; in series [6], 1300 µg/mL; in series [7], 13100 µg/mL; in series [11], 200 µg/mL. The solubility in [2] is 2000 µg/mL; in series [4] (BLD = below limit of detection), “Bld”; in series [8] (water, read-out: solubility) it was 1200 µg/mL; in series [9] it was 1300 µg/mL; in series [10], 400 µg/mL.

Turning to `Cc1nc(N(C)C(=O)Cc2ccc(-c3ccccn3)cc2)sc1S(N)(=O)=O` [PRITELIVIR], the solubility was 11.5 µg/mL (≈ 28.6 µM) in series [12]; 2200 µg/mL (≈ 5470 µM) in series [2]; 82300 µg/mL (≈ 204000 µM) in series [4]; “Bld” in series [8] (buffer, BLD = below limit of detection); 100 µg/mL (≈ 248 µM) in [9]; 100 µg/mL (≈ 248 µM) in series [10]. In addition, the solubility (thermodynamic) in [1] turned out to be 300 µg/mL (≈ 745 µM); in series [13], 400 µg/mL (≈ 994 µM); in series [3], 2200 µg/mL (≈ 5470 µM); in series [5] it was 28400 µg/mL (≈ 70600 µM); in series [6], 44800 µg/mL (≈ 111000 µM); in [14] it was 100 µg/mL (≈ 248 µM). Moreover, the thermodynamic solubility stood at 500 µg/mL (≈ 1240 µM) in [7]; 100 µg/mL (≈ 248 µM) in [15]; 200 µg/mL (≈ 497 µM) in series [16]; 100 µg/mL (≈ 248 µM) in [11]; 100 µg/mL (≈ 248 µM) in series [17].
